In PubChem BioAssay:
Records with an inconclusive call do not appear. The source made the active and inactive calls.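 Rule for the calls, unless noted: active = RAM network inhibition above 8.4% in each of two replicates, 3 SD over the compound average; inconclusive = above 8.4% inhibition in only one replicate; inactive = 8.4% inhibition or less in each replicate.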

How the values were obtained:
[1] = S. cerevisiae growth inhibition in permissive medium (OD615), pilot counter-assay for S. cerevisiae lifespan shortening project, permissive growth control (AID 705;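 active = growth inhibition above 25% in both replicates, a cutoff set 3 SD above the mean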); details: OD615, 24 h, at 10 µM, stronger effect = higher value
Outline: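 System: S. cerevisiae with engineered DeaD lifespan system / Measured by: absorbance (optical density) at 615 nm / Read-out: reduction in yeast growth (OD615) / Times: 4 h cell pre-growth, 24 h exposure at 30 °C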

[2] = S. cerevisiae growth inhibition in restrictive medium, OD615, pilot screen, restrictive growth control, yeast lifespan reduction project (AID 706;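 active = growth inhibition above a set limit, 3 SD over mean compound inhibition, in both replicates, cut at about 43% in these data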;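 note: modified DeaD lifespan yeast strain shifted to restrictive glucose medium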); details: OD615, 48 h, at 10 µM, stronger effect = higher value
Outline: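 System: Engineered S. cerevisiae DeaD strain | Buffer or medium: Glucose-based CSMM-D restrictive medium | Schedule: 4 h pre-incubation, 48 h exposure at 30 °C | Technique: Optical density at 615 nm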

[3] = doxorubicin toxicity protection in MRP-1 cells – H69AR cells, CellTiter-Glo, duplicate, MRP-1 activator project, pilot screen (AID 807;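 active = viability increase at or above a cutoff of the median across tested compounds plus 3 SD, cut at about 8.5% in these data, passing the limit was not always enough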;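 note: compound pretreatment 18-22 h then 72 h combined with doxorubicin; 0% = doxorubicin alone and 100% = vehicle without doxorubicin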); details: H69AR viability with doxorubicin, CellTiter-Glo luminescence; at 10 µM; stronger effect = higher value
[4] = viability of PTEN-null HCT116 cells – cell-based, HCT116 clonal line, CellTiter-Glo, pilot screen (AID 824;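 active = viability at or below 27.92% in each of two runs, the all-compound median minus 4 SD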;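 note: 0% = 20 µM Hyamine control and 100% = vehicle cell control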); details: HCT116 PTEN-deleted viability, 60 h, at 10 µM, stronger effect = lower value
[5] = RAM pathway blockade in budding yeast – dse1pr::URA3 reporter, 5-FOA selection, pilot screen (AID 869;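 active = inhibition over a set limit, the all-compound mean plus 3 SD, in both replicate runs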;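 note: 0% = DMSO wells with no growth and 100% = 10 µM 1-NA-PP1 with full growth; RAM network block rescues cells from 5-FOA so hits raise OD615 growth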); details: S. cerevisiae dse1pr::URA3 5-FOA growth, OD615, 2 d; at 10 µM; stronger effect = higher value; strain carries analog-sensitive mutant Cbk1 kinase
[6] = RAM signaling pathway blockade in yeast – S. cerevisiae, Pdr1DBD-CYC8 efflux-inhibited sensitized strain, primary screen (AID 1298);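 note: 0% = DMSO untreated cells without growth and 100% = 10 µM 1-NA-PP1 full growth; higher means more yeast growth rescued from 5-FOA killing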; details: S. cerevisiae cbk1-as DSE1-URA3 strain, 5-FOA growth OD615, 2 d; at 50 µM; stronger effect = higher value

Brc1ccc2ncnc(NCc3ccco3)c2c1
inactive: growth inhibition [1] 2.37% | growth inhibition [2] 13% | viability increase [3] -7.68% | viability [4] 35.5% | inhibition [5] 1.71% | RAM network inhibition [6] 4.76%

O=C(CCCC(=O)N1CCCc2ccccc21)N1CCCc2ccccc21
inactive: growth inhibition [1] -8.11% | growth inhibition [2] -5.5% | viability increase [3] -4.74% | viability [4] 95.3% | inhibition [5] 2.04% | RAM network inhibition [6] 1.5%

COc1ccccc1C(=O)Nc1ccc2c(c1)OCO2
inactive: growth inhibition [1] 4.22% | growth inhibition [2] -12.9% | viability increase [3] -3.95% | viability [4] 89.2% | inhibition [5] 2.47% | RAM network inhibition [6] -1.49%

Cc1ccc(N(CC(=O)NC2CC3CCC2C3)S(C)(=O)=O)cc1C (stereo not given)
inactive: growth inhibition [1] -2.18% | growth inhibition [2] -4.39% | viability increase [3] -2.03% | viability [4] 96.8% | inhibition [5] 1.26% | RAM network inhibition [6] 5.17%

CCN1C=C(C(=O)OC)C(c2cccc(C)c2)C(C(=O)OC)=C1
inactive: growth inhibition [1] -1.2% | growth inhibition [2] -11.5% | viability increase [3] -3.43% | viability [4] 86% | inhibition [5] 3.02% | RAM network inhibition [6] 4.35%

CCOC(=O)c1ccc(NC(=O)N(CC)CC)cc1
inactive: growth inhibition [1] -7.39% | growth inhibition [2] -1.5% | viability increase [3] -0.97% | viability [4] 97.4% | inhibition [5] 0.865% | RAM network inhibition [6] 2.51%

CCOC(=O)C1CCN(C(=O)c2oc3ccc(S(=O)(=O)N4CC(C)CC(C)C4)cc3c2C)CC1 (stereo not given)
inactive: growth inhibition [1] 1.57% | growth inhibition [2] -4.64% | viability increase [3] -6.15% | viability [4] 52.7% | inhibition [5] -1.02% | RAM network inhibition [6] 5.32%

COC(=O)c1ccc2[nH]c(C)c(CN3CCCC3)c(=O)c2c1
inactive: growth inhibition [1] -4.34% | growth inhibition [2] 1.2% | viability increase [3] -2.3% | viability [4] 95.3% | inhibition [5] 0.415% | RAM network inhibition [6] 1.59%

CCOC(=O)N1CCc2c(sc(NC(=O)c3ccc(Cl)s3)c2C(N)=O)C1
inactive: growth inhibition [1] -0.755% | growth inhibition [2] 5.5% | viability increase [3] -2.73% | viability [4] 40% | inhibition [5] 0.53% | RAM network inhibition [6] -0.87%

Cc1ccc(C(C)NC(=O)c2ccco2)cc1C (stereo not given)
inactive: growth inhibition [1] -7.97% | growth inhibition [2] -4.3% | viability increase [3] -3.06% | viability [4] 98.8% | inhibition [5] 0.75% | RAM network inhibition [6] -1.23%

CCn1cc(S(=O)(=O)CC(=O)NC2CCCCC2)c2ccccc21
inactive: growth inhibition [1] -9.89% | growth inhibition [2] -0.52% | viability increase [3] -1.1% | viability [4] 97.4% | inhibition [5] 1.71% | RAM network inhibition [6] 2.87%

CCN1CCN(CCNC(=O)C2CCCN(Cc3nc(-c4cccc(Cl)c4)oc3C)C2)CC1 (stereo not given)
inactive: growth inhibition [1] -9.33% | growth inhibition [2] -13.1% | viability increase [3] -6.96% | viability [4] 35% | inhibition [5] -1.05% | RAM network inhibition [6] 0.71%

O=C(CN1CCN(c2ccccn2)CC1)N(c1ccccc1)c1ccc2ccccc2c1
inactive: growth inhibition [1] -6.17% | growth inhibition [2] -0.835% | viability increase [3] -1.57% | viability [4] 69.9% | inhibition [5] 2.88% | RAM network inhibition [6] 5.32%

C/C(=C1/SC(=S)N(CCC(=O)O)C1=O)c1ccc(O)cc1
inactive: growth inhibition [1] -5.09% | growth inhibition [2] -8.91% | viability increase [3] 1.4% | viability [4] 98.1% | inhibition [5] 1.2% | RAM network inhibition [6] 0.45%

COc1ccc(S(=O)(=O)C(C#N)c2nc3ccccc3nc2N2CCC(C)CC2)cc1 (stereo not given)
inactive: growth inhibition [1] -12.1% | growth inhibition [2] -14.1% | viability increase [3] -4.72% | viability [4] 87.9% | inhibition [5] 3.85% | RAM network inhibition [6] 8.8%

O=C(C1CC1)N1CCc2cc(Br)cc(S(=O)(=O)NCCN3CCOCC3)c21
inactive: growth inhibition [1] -5.94% | growth inhibition [2] -6.43% | viability increase [3] -2.94% | viability [4] 94.7% | inhibition [5] 1.69% | RAM network inhibition [6] 2.57%

COc1cc(C(=O)N2CCN(c3cccc(C)c3C)CC2)cc(OC)c1OC
active: viability [4] 20.1%
inactive: growth inhibition [1] 0.72% | growth inhibition [2] 9.77% | viability increase [3] -5.32% | inhibition [5] -0.125% | RAM network inhibition [6] 10.1%

Cc1nc2ccccc2c(=O)n1CCCO
inactive: growth inhibition [1] -2.92% | growth inhibition [2] 0.055% | viability increase [3] -2.52% | viability [4] 96% | inhibition [5] 2.77% | RAM network inhibition [6] 3.03%

COc1ccc(OC)c2c(C)cc(N3CCCN(C)CC3)nc12
inactive: growth inhibition [1] 3.26% | growth inhibition [2] -3.9% | viability increase [3] -4.81% | viability [4] 85.9% | inhibition [5] 0.015% | RAM network inhibition [6] 0%

CCOc1c(Br)cc(C(N)=O)cc1OC
inactive: growth inhibition [1] 5.05% | growth inhibition [2] -3.4% | viability increase [3] -2.49% | viability [4] 101% | inhibition [5] 0.87% | RAM network inhibition [6] 2.56%

Cc1nnc(NC(=O)CSc2nccn2-c2cccc(C)c2C)s1
inactive: growth inhibition [1] -7.29% | growth inhibition [2] 11.5% | viability increase [3] -5.19% | viability [4] 30.1% | inhibition [5] 0.035% | RAM network inhibition [6] 4.71%

c1ccc(-n2nnnc2-n2ccnc2)cc1
inactive: growth inhibition [1] 3.38% | growth inhibition [2] 1.55% | viability increase [3] -0.62% | viability [4] 109% | inhibition [5] 0.76% | RAM network inhibition [6] 0.92%

O=C(O)CCC(=O)CCC(=O)c1ccc(Cl)cc1
inactive: growth inhibition [1] 8.94% | growth inhibition [2] -2.93% | viability increase [3] -1.69% | viability [4] 94.3% | inhibition [5] -0.55% | RAM network inhibition [6] 5.32%

COc1cc(OC)cc(C(=O)Nc2cccc(C(C)=O)c2)c1
inactive: growth inhibition [1] -6.17% | growth inhibition [2] -2.38% | viability increase [3] -2.42% | viability [4] 89.9% | inhibition [5] 1.7% | RAM network inhibition [6] 1.49%

CC(C)CC(NC(=O)C1CCCCC1)C(=O)NCc1ccccn1 (stereo not given)
inactive: growth inhibition [1] 1.21% | growth inhibition [2] -10.9% | viability increase [3] -4.03% | viability [4] 94.4% | inhibition [5] 1.04% | RAM network inhibition [6] -0.2%

Cc1ccc(C(=O)COC(=O)c2ccc(Br)o2)cc1C
inactive: growth inhibition [1] -5.44% | growth inhibition [2] -2.75% | viability increase [3] 1.02% | viability [4] 100% | inhibition [5] 2.77% | RAM network inhibition [6] 1.29%

CC(C)Cn1c(SCC#N)nc2ccccc2c1=O
inactive: growth inhibition [1] -0.35% | growth inhibition [2] -14.3% | viability increase [3] -1.74% | viability [4] 88% | inhibition [5] 1.18% | RAM network inhibition [6] 5.88%

Cc1ccc(S(=O)(=O)N2CCN(C(=O)CCC(=O)N3CCc4ccccc43)CC2)cc1
inactive: growth inhibition [1] -2.18% | growth inhibition [2] -5.78% | viability increase [3] -1.16% | viability [4] 99.4% | inhibition [5] -0.03% | RAM network inhibition [6] 2.05%

O=C(Nc1ccc(Cl)cc1)N(Cc1cccs1)Cc1cccs1
inactive: growth inhibition [1] -13.9% | growth inhibition [2] -21.5% | viability increase [3] -0.55% | viability [4] 64.9% | inhibition [5] 2.13% | RAM network inhibition [6] 8.73%

C/C(CC(O)c1ccc2ccccc2n1)=N/O (stereo not given)
inactive: growth inhibition [1] 1.34% | growth inhibition [2] 1.94% | viability increase [3] -0.7% | viability [4] 103% | inhibition [5] 0.445% | RAM network inhibition [6] 1.08%

CCOC(=O)N1CCN(C(=O)CN(c2ccc(Cl)c(C(F)(F)F)c2)S(C)(=O)=O)CC1
inactive: growth inhibition [1] -5.69% | growth inhibition [2] -17.2% | viability increase [3] -4.27% | viability [4] 90.3% | inhibition [5] -0.06% | RAM network inhibition [6] 3.68%

CC1=C(C(=O)N2CCOCC2)C(c2cc(C)cs2)NC(=O)N1 (stereo not given)
inactive: growth inhibition [1] -9.44% | growth inhibition [2] 2.88% | viability increase [3] -0.83% | viability [4] 101% | inhibition [5] 2.48% | RAM network inhibition [6] 3.08%

CCOC(=O)N1CCN(C(=O)CS(=O)(=O)c2cn(Cc3ccccc3C)c3ccccc23)CC1
inactive: growth inhibition [1] -9.04% | growth inhibition [2] -6% | viability increase [3] -2.26% | viability [4] 94% | inhibition [5] 2.09% | RAM network inhibition [6] 8.81%

COc1ccc(CCNC(=O)CN(c2ccc(OC)c(OC)c2)S(C)(=O)=O)cc1OC
inactive: growth inhibition [1] -1.96% | growth inhibition [2] -7.65% | viability increase [3] 0.32% | viability [4] 106% | inhibition [5] 0.98% | RAM network inhibition [6] 1.49%

O=C(Cc1ccc(Cl)cc1)Nc1ccccc1CO
inactive: growth inhibition [1] 0.105% | growth inhibition [2] -1.33% | viability increase [3] 0.18% | viability [4] 101% | inhibition [5] 0.45% | RAM network inhibition [6] 5.48%

CCN1C(=S)SC(=O)C1=C1C=C(C)N(CCO)C(C)=C1
inactive: growth inhibition [1] 1.7% | growth inhibition [2] 23.4% | viability increase [3] -2.35% | viability [4] 95.3% | inhibition [5] 1.45% | RAM network inhibition [6] 0.11%

CC(C)(Oc1ccc(Cl)cc1)C(=O)OCC(=O)N1CCCC1
inactive: growth inhibition [1] -8.95% | growth inhibition [2] -11% | viability increase [3] -2.58% | viability [4] 96.5% | inhibition [5] 0.455% | RAM network inhibition [6] -1.13%

COc1ccc(CCNS(=O)(=O)c2ccc3c(c2)OCCO3)cc1OC
inactive: growth inhibition [1] -9.32% | growth inhibition [2] -3.31% | viability increase [3] -1.53% | viability [4] 89.9% | inhibition [5] 3.12% | RAM network inhibition [6] 1.02%

CCCOc1ccc(/C(O)=C2/C(=O)C(=O)N(CCN(C)C)C2c2ccco2)cc1 (stereo not given)
inactive: growth inhibition [1] -0.855% | growth inhibition [2] 13.9% | viability increase [3] -4.27% | viability [4] 99.6% | inhibition [5] -0.28% | RAM network inhibition [6] -1.54%

NS(=O)(=O)c1ccc(NC(=O)COC(=O)CCNC(=O)NC23CC4CC(CC(C4)C2)C3)cc1
inactive: growth inhibition [1] -10.4% | growth inhibition [2] -4.2% | viability increase [3] 0.2% | viability [4] 98.6% | inhibition [5] 0.55% | RAM network inhibition [6] 3.28%
